Test [1] can be described thus: nonspecific flux increase, KCNQ1-free cells – parental CHO cells, counter-screen for KCNQ1 potentiator project (AID 493006;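 active means duplicate-averaged activation above buffer control mean plus 5 SD of those controls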). To be noted: parental CHO-K1 cells, FluxOR thallium flux, at 10 µM; active compounds read high. In short, it runs like this:
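Material: untransfected host CHO-K1 cells with FluxOR thallium dye. Timing: overnight 37 °C plating, 90 min RT dye, 20 min compound. Detection: kinetic FluxOR fluorescence, 10 s baseline, 110 s after stimulus. Read-out basis: max-minus-min fluorescence over baseline, percent of buffer-to-R-L3 span. Replicates: duplicate wells per compound, percent values averaged.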

Test [2] deals with Potassium voltage-gated channel subfamily KQT member 1 (Homo sapiens) (UniProt P51787). Nature of the test: enhancement of KCNQ1 channel thallium flux – FluxOR thallium flux, CHO cells, duplicates, confirmation (AID 493007).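 On outcome: cells depolarized by a potassium plus thallium sulfate stimulus after compound.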 To be noted: KCNQ1 cell line, FluxOR thallium flux fluorescence, at 10 µM; active compounds read high, % of reference activator effect, buffer zero. In short, it runs like this:
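Test system – KCNQ1-expressing CHO cell line · Incubation – FluxOR dye loading 90 min, compound exposure 20 min, room temperature · Detection – FluxOR Tl+ flux fluorescence, 10 s baseline plus 110 s recording · Controls – buffer-only wells as 0% and R-L3 activator as 100%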

In test [3] the target is Potassium voltage-gated channel subfamily KQT member 2 (Rattus norvegicus) (UniProt O88943). Nature of the test: KCNQ2 thallium flux enhancement – KCNQ2-CHO-K1 cells, selectivity assay for KCNQ1 potentiator project (AID 493009;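 active means mean duplicate potentiation above the buffer control mean plus 5 SD of buffer wells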;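 further: assay conditions were tuned for KCNQ1 rather than KCNQ2 modulators; signal is max minus min fluorescence divided by baseline after thallium stimulus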). Particulars: FluxOR thallium flux fluorescence, at 10 µM; active compounds read high, scaled: buffer 0, activator control 100.
Sequence of Potassium voltage-gated channel subfamily KQT member 2 (Rattus norvegicus) (O88943 whole entry, looked up): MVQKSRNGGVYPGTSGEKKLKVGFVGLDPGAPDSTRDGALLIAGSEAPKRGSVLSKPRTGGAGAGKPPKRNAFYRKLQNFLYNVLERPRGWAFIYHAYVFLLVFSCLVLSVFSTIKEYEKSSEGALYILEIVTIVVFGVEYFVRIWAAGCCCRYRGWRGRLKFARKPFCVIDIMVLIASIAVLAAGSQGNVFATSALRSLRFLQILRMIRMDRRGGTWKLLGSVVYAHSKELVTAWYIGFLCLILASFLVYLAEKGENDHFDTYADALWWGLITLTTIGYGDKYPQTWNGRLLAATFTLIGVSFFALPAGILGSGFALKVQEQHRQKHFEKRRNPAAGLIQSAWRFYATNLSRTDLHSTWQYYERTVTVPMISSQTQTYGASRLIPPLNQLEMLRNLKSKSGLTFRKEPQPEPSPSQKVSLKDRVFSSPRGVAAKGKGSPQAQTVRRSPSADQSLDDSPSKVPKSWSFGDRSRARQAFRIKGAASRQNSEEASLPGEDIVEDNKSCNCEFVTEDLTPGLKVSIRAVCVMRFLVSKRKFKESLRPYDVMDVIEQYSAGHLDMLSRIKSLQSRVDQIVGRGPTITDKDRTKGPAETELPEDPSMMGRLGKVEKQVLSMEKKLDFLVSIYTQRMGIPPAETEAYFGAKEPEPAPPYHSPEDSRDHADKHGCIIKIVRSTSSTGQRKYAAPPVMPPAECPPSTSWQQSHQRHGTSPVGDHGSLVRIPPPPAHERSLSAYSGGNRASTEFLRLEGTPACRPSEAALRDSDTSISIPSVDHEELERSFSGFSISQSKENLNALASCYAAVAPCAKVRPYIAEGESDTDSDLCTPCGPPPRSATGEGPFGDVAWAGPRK
Test [4] has as its target Potassium voltage-gated channel subfamily KQT member 1 (Homo sapiens) (UniProt P51787). The test is described as follows: KCNQ1 activators by electrophysiology – IonWorks patch clamp, KCNQ1-CHO cells, orthogonal assay for KCNQ1 potentiator project, confirmation (AID 493184;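 active means current rise at least 3 SD above the untreated control mean in each of two repeat wells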). To be noted: automated patch clamp current, at 10 µM; active compounds read high. In outline:
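Read-out: Percent current increase versus pre-compound level | Assay system: CHO cells carrying KCNQ1 | Measured by: Automated perforated-patch electrophysiology | Medium: External bath solution at pH 7.4 | Dosing: One dose, 10 µM final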

The target in test [5] is Potassium voltage-gated channel subfamily E member 1 (Homo sapiens) + Potassium voltage-gated channel subfamily KQT member 1 (Homo sapiens) (UniProt P15382+P51787). The test is described as follows: KCNQ1-E1 channel activation – thallium flux, CHO-K1 KCNQ1/E1 cells, selectivity assay for KCNQ1 potentiator project, confirmation (AID 493186;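 active means mean duplicate activation above the buffer control mean plus 5 SD of those controls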). To be noted: FluxOR thallium flux, at 10 µM; active compounds read high. In short, it runs like this:
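Test system: CHO-K1 cells with KCNQ1/E1; dosing: one test concentration; signal: FluxOR Tl+ flux fluorescence, kinetic read; incubation: 90-min dye loading then 20-min compound exposure, both at room temperature; read-out basis: percent of R-L3 effect over buffer; replication: duplicate wells per compound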

Among the data in PubChem BioAssay are outcome and potentiation values, retold here.

Activity calls are given as the source filed them.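 How the source made its calls, unless noted: active means potentiation averaged over duplicate wells exceeding buffer-only control mean by more than 3 SD; inactive means the rest.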

Sequence of Potassium voltage-gated channel subfamily KQT member 1 (Homo sapiens) (P51787 whole entry, looked up): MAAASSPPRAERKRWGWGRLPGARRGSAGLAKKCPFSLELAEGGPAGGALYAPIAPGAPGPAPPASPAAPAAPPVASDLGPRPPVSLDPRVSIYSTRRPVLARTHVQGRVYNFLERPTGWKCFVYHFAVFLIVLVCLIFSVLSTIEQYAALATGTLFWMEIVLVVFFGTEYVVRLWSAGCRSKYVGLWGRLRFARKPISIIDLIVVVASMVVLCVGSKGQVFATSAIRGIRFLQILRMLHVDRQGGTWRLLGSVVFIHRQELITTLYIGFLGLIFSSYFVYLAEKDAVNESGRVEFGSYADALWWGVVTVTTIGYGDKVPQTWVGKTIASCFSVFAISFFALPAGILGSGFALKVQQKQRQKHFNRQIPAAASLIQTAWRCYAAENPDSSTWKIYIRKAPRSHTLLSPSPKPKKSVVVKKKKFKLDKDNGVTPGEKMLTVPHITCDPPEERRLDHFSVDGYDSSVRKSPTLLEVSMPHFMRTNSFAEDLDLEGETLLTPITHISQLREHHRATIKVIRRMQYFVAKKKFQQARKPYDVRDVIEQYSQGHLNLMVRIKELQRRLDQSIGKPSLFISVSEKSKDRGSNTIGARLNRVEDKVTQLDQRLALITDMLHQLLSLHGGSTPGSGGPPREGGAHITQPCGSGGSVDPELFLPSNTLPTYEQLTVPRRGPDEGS
Sequence of Potassium voltage-gated channel subfamily E member 1 (Homo sapiens) + Potassium voltage-gated channel subfamily KQT member 1 (Homo sapiens) (P51787 whole entry, looked up): as the sequence (P51787 whole entry, looked up) above

Consider `COc1ccc(-c2csc(NC(=S)NC(=O)c3cccs3)n2)cc1Br`, for which the outcome in test [1], in test [2], in test [3], in test [4] and in test [5] was inactive.

As for `COC(=O)[C@H](C)NC(=O)Nc1cc(Cl)ccc1C`, the result in test [1], in test [2], in test [3], in test [4] and in test [5] was inactive.

With `CN(C)CCNc1nc2sc3c(c2c(=O)n1CCc1ccccc1)CCCCC3`, the outcome in test [1], in test [3], in test [4] and in test [5] was inactive. Also, in test [2], the potentiation is 19% (active).

`CCN(CC)CCSc1nc2ccccc2c(=S)n1-c1ccccc1`: the outcome in test [1], in test [2], in test [3], in test [4] and in test [5] was inactive.

On to `CCn1c(=S)sc2nc(C)sc21`, for which the outcome in test [1], in test [2], in test [3], in test [4] and in test [5] was inactive.

Consider `CN1C(=O)c2ccc(NC(=O)c3c(F)c(F)c(F)c(F)c3F)cc2C1=O`, for which the outcome in test [1], in test [3], in test [4] and in test [5] was inactive. Further, the potentiation in test [2] is 25.5% (active).

Consider `O=C1C(=O)N(CCCc2ccccc2)c2ccccc21`, for which the outcome in test [1], in test [2], in test [3], in test [4] and in test [5] was inactive.

As to `O=C(Nc1nnc(-c2ccco2)o1)c1ccc(Cl)cc1`, the result in test [1], in test [2], in test [4] and in test [5] was inactive. The potentiation in test [3] is 148% (active).

As for `COc1cc(O)c2c(=O)c(-c3ccc(O[C@@H]4O[C@H](CO)[C@@H](O)[C@H](O)[C@H]4O)cc3)coc2c1`, the outcome in test [1], in test [2], in test [3], in test [4] and in test [5] was inactive.

Take `Cc1cccc(NC(=O)c2cccc(NC(=O)Cc3cccs3)c2)c1`: the outcome in test [1], in test [3], in test [4] and in test [5] was inactive. Besides, the potentiation in test [2] is 17.5% (active).

As for `C/C(=N\Nc1cccc2cccnc12)c1ccc[nH]1`, the outcome in test [1], in test [3], in test [4] and in test [5] was inactive. In addition, the potentiation in test [2] is 30% (active).

As for `Fc1ccc(/C=N/n2c(-c3cccs3)n[nH]c2=S)cc1`, the result in test [1], in test [2], in test [3], in test [4] and in test [5] was inactive.

Turning to `Cc1ccc2nc(C3CCN(S(=O)(=O)c4ccc5ccccc5c4)CC3)[nH]c2c1`, the result in test [1], in test [2], in test [3], in test [4] and in test [5] was inactive.

On to `Cc1nc(=S)c2c([nH]1)-c1ccccc1CC21CCCCC1`, for which the outcome in test [1], in test [4] and in test [5] was inactive. Further, the results for the potentiation in test [2] and in test [3] were 84.5% (active) and 180% (active), respectively.

Turning to `O=C(NC(=S)Nc1nc(-c2ccccc2)cs1)c1cccs1`, the result in test [1], in test [3], in test [4] and in test [5] was inactive. Besides, the potentiation in test [2] is 38% (active).

For the molecule `COc1cc(/C=C2\C(=O)N(CCC#N)N=C2C)c(Br)cc1OC(C)C`, the result in test [1], in test [2], in test [3], in test [4] and in test [5] was inactive.

Regarding `CCCN(CCC)Cc1c(C(=O)N/N=C/C(C)=C\c2ccco2)nnn1-c1nonc1N`, the outcome in test [1], in test [2], in test [3], in test [4] and in test [5] was inactive.

As to `CCN(CC)CCCNC(=O)c1c(O)c2cc(F)cc3c2n(c1=O)C(C)CC3` (stereo not given), the result in test [1], in test [2], in test [3], in test [4] and in test [5] was inactive.

`CCC1(CC)Cc2ccccc2-c2[nH]c(=S)[nH]c(=O)c21`: the outcome in test [1], in test [2], in test [3], in test [4] and in test [5] was inactive.

On to `CN(C)CCCN(C(=O)CCOc1ccccc1)c1nc2c(F)cccc2s1`, for which the result in test [1], in test [2], in test [3], in test [4] and in test [5] was inactive.

Regarding `CCc1ccc(NC(=S)NC2CC3CCCC(C2)N3Cc2cccs2)cc1` (stereo not given), the outcome in test [1], in test [2], in test [3], in test [4] and in test [5] was inactive.

As to `C/C(=N\NC(=S)NCCc1ccccc1)c1cccs1`, the result in test [1], in test [2], in test [3], in test [4] and in test [5] was inactive.

`O=[N+]([O-])c1ccc(S(=O)(=O)CC(CN2CCCCC2)N2CCCCC2)cc1` (stereo not given): the result in test [1], in test [2], in test [3], in test [4] and in test [5] was inactive.

As to `CCOC(=O)C(Sc1nnc(-c2ccncc2)o1)C(C)=O` (stereo not given), the result in test [1], in test [2], in test [3], in test [4] and in test [5] was inactive.

Take `CCN(CC)CCNc1ncnc2c1sc1nc(N3CCCC3)c3c(c12)CC(C)(C)OC3`: the result in test [1], in test [2], in test [3], in test [4] and in test [5] was inactive.

As for `CC1(c2ccc(OC(F)F)cc2)NC(=O)N(CC(=O)Nc2ccc3c(c2)OCO3)C1=O` (stereo not given), the result in test [1], in test [2], in test [3], in test [4] and in test [5] was inactive.

For the molecule `CSCC(C)N1CCC(n2nccc2NC(=O)CCOc2ccccc2)CC1` (stereo not given), the result in test [1], in test [2], in test [3], in test [4] and in test [5] was inactive.

For `O=C(O)c1ccc([N+](=O)[O-])c(CS(=O)(=O)c2ccccc2)c1`, the outcome in test [1], in test [2], in test [3], in test [4] and in test [5] was inactive.
